# Results taken from ChEMBL document CHEMBL2062460, “Disubstituted thiourea derivatives and their activity on CNS: synthesis and biological evaluation” (Eur J Med Chem, 2012).
# pEC50: −log10 of the molar value. The source made the active and inactive calls. The calls are words filed in the database; no cut-off is given here.
# Experiments:
# [1] = system: Staphylococcus epidermidis; test: Antibacterial activity against methicillin-resistant Staphylococcus epidermidis clinical isolate 315/08 after 18 hrs by twofold serial agar dilution technique; type: functional; details: clinical isolate 315/08, 18 h
# How it was run: (§1)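 Clinical isolates came from patients in Warsaw Medical University Hospitals and were classed as methicillin-susceptible or -resistant. MIC was determined by twofold serial agar dilution on Mueller–Hinton II agar (CLSI), 3.125–400 µg/mL in agar, with compounds in methanol or DMSO. Inoculum was 10^4 CFU/mL and plates were read after 18 h at 35 °C.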
# [2] = system: Staphylococcus epidermidis; test: Antibacterial activity against methicillin-resistant Staphylococcus epidermidis clinical isolate 342/09 after 18 hrs by twofold serial agar dilution technique; type: functional; details: clinical isolate 342/09, 18 h; how it was run: as §1
# [3] = system: Staphylococcus epidermidis; test: Antibacterial activity against methicillin-resistant Staphylococcus epidermidis clinical isolate 311/08 after 18 hrs by twofold serial agar dilution technique; type: functional; details: clinical isolate 311/08, 18 h; how it was run: as §1
# [4] = Cytotoxicity against human MT4 cells after 96 hrs by MTT assay; type: cell-based
# [5] = system: Human immunodeficiency virus 1; test: Antiviral activity against HIV1 infected in human MT4 cells assessed as virus-induced cytopathogenicity after 4 days by MTT assay; type: functional, organism-based; details: Human immunodeficiency virus 1, MT4, 96 h
# [6] = system: Staphylococcus epidermidis; test: Antibacterial activity against methicillin-resistant Staphylococcus epidermidis clinical isolate 377/09 after 18 hrs by twofold serial agar dilution technique; type: functional; details: clinical isolate 377/09, 18 h; how it was run: as §1
# [7] = system: Staphylococcus epidermidis; test: Antibacterial activity against methicillin-resistant Staphylococcus epidermidis clinical isolate 343/09 after 18 hrs by twofold serial agar dilution technique; type: functional; details: clinical isolate 343/09, 18 h; how it was run: as §1
# [8] = system: Staphylococcus epidermidis; test: Antibacterial activity against methicillin-resistant Staphylococcus epidermidis clinical isolate 341/09 after 18 hrs by twofold serial agar dilution technique; type: functional; details: clinical isolate 341/09, 18 h; how it was run: as §1
# [9] = system: Staphylococcus epidermidis; test: Antibacterial activity against methicillin-resistant Staphylococcus epidermidis clinical isolate 318/08 after 18 hrs by twofold serial agar dilution technique; type: functional; details: clinical isolate 318/08, 18 h; how it was run: as §1
# [10] = system: Staphylococcus epidermidis; test: Antibacterial activity against methicillin-resistant Staphylococcus epidermidis clinical isolate 340/09 after 18 hrs by twofold serial agar dilution technique; type: functional; details: clinical isolate 340/09, 18 h; how it was run: as §1
# [11] = system: Staphylococcus epidermidis; test: Antibacterial activity against methicillin-resistant Staphylococcus epidermidis clinical isolate 317/08 after 18 hrs by twofold serial agar dilution technique; type: functional; details: clinical isolate 317/08, 18 h; how it was run: as §1
# [12] = system: Staphylococcus epidermidis; test: Antibacterial activity against methicillin-resistant Staphylococcus epidermidis clinical isolate 316/08 after 18 hrs by twofold serial agar dilution technique; type: functional; details: clinical isolate 316/08, 18 h; how it was run: as §1
# Escherichia coli [13] = test: Antibacterial activity against Escherichia coli NCTC 8196 at 400 ug/disc after 18 hrs by disc diffusion method; type: functional, organism-based
# How it was run: (§2)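 Disc diffusion per CLSI on Mueller–Hinton II agar; 9 mm paper discs loaded from methanol or DMSO solutions to 400 µg per disc, dried; growth inhibition zone diameter read after 18 h at 35 °C.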
# Pseudomonas aeruginosa [14] = test: Antibacterial activity against Pseudomonas aeruginosa NCTC 6749 at 400 ug/disc after 18 hrs by disc diffusion method; type: functional, organism-based; how it was run: as §2
# Staphylococcus aureus [15] = test: Antibacterial activity against Staphylococcus aureus ATCC 6538 at 400 ug/disc after 18 hrs by disc diffusion method; type: functional; how it was run: as §2
# Escherichia coli [16] = test: Antibacterial activity against Escherichia coli ATCC 10538 at 400 ug/disc after 18 hrs by disc diffusion method; type: functional, organism-based; how it was run: as §2
# Enterococcus hirae = test: Antibacterial activity against Enterococcus hirae ATCC 10541 at 400 ug/disc after 18 hrs by disc diffusion method; type: functional; how it was run: as §2
# Micrococcus luteus [17] = test: Antibacterial activity against Micrococcus luteus ATCC 9341 at 400 ug/disc after 18 hrs by disc diffusion method; type: functional; how it was run: as §2
# Staphylococcus aureus [18] = test: Antibacterial activity against Staphylococcus aureus ATCC 29213 at 400 ug/disc after 18 hrs by disc diffusion method; type: functional; how it was run: as §2
# Staphylococcus aureus [19] = test: Antibacterial activity against Staphylococcus aureus NCTC 4163 at 400 ug/disc after 18 hrs by disc diffusion method; type: functional; how it was run: as §2
# Pseudomonas aeruginosa [20] = test: Antibacterial activity against Pseudomonas aeruginosa ATCC 27853 at 400 ug/disc after 18 hrs by disc diffusion method; type: functional, organism-based; how it was run: as §2
# Bacillus subtilis = test: Antibacterial activity against Bacillus subtilis ATCC 6633 at 400 ug/disc after 18 hrs by disc diffusion method; type: functional; details: ATCC 6633, 18 h, read-out: DIZ; how it was run: as §2
# Micrococcus luteus [21] = test: Antibacterial activity against Micrococcus luteus ATCC 10240 at 400 ug/disc after 18 hrs by disc diffusion method; type: functional; details: ATCC 10240, 18 h, read-out: DIZ; how it was run: as §2
# [22] = system: Staphylococcus epidermidis; test: Antibacterial activity against Staphylococcus epidermidis ATCC 12228 at 400 ug/disc after 18 hrs by disc diffusion method; type: functional; how it was run: as §2
# Escherichia coli [23] = test: Antibacterial activity against Escherichia coli ATCC 25922 at 400 ug/disc after 18 hrs by disc diffusion method; type: functional, organism-based; how it was run: as §2
# Bacillus cereus = test: Antibacterial activity against Bacillus cereus ATCC 11778 at 400 ug/disc after 18 hrs by disc diffusion method; type: functional; how it was run: as §2
# Proteus vulgaris = test: Antibacterial activity against Proteus vulgaris NCTC 4635 at 400 ug/disc after 18 hrs by disc diffusion method; type: functional, organism-based; how it was run: as §2
# Pseudomonas aeruginosa [24] = test: Antibacterial activity against Pseudomonas aeruginosa ATCC 15442 at 400 ug/disc after 18 hrs by disc diffusion method; type: functional, organism-based; how it was run: as §2
# Candida albicans [25] = test: Antifungal activity against Candida albicans ATCC 10231 at 400 ug/disc after 18 hrs by disc diffusion method; type: functional, organism-based
# How it was run: (§3)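 Yeasts tested by disc diffusion (CLSI) on RPMI agar with 2% glucose; 9 mm paper discs bearing 400 µg compound from methanol or DMSO solution; inhibition zone diameter read after 18 h at 35 °C.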
# Candida albicans [26] = test: Antifungal activity against Candida albicans ATCC 90028 at 400 ug/disc after 18 hrs by disc diffusion method; type: functional, organism-based; how it was run: as §3
# Staphylococcus aureus [27] = test: Antibacterial activity against Staphylococcus aureus ATCC 25923 at 400 ug/disc after 18 hrs by disc diffusion method; type: functional; how it was run: as §2
# [28] = system: Bordetella bronchiseptica; test: Antibacterial activity against Bordetella bronchiseptica ATCC 4617 at 400 ug/disc after 18 hrs by disc diffusion method; type: functional, organism-based; how it was run: as §2
# Candida parapsilosis = test: Antifungal activity against Candida parapsilosis ATCC 22019 at 400 ug/disc after 18 hrs by disc diffusion method; type: functional, organism-based; how it was run: as §3
# Mus musculus [29] = test: Anticonvulsant activity in Albino Swiss mouse assessed as protection against pentylenetetrazole-induced severity of clonic or tonic seizures administered at doses equivalent to 0.1 ED50, ip; type: functional, organism-based
# Mus musculus [30] = test: Anticonvulsant activity in Albino Swiss mouse assessed as protection against pentylenetetrazole-induced mortality administered at doses equivalent to 0.1 ED50, ip; type: functional, organism-based
# Mus musculus [31] = test: Toxicity in Albino Swiss mouse assessed as motor coordination administered at doses equivalent to 0.1 ED50, ip by rota rod test; type: organism-based; details: in vivo
# Mus musculus [32] = test: Toxicity in Albino Swiss mouse assessed as locomotor activity administered at doses equivalent to 0.1 ED50, ip measured after 1 hr for 30 mins; type: organism-based; details: in vivo
# How it was run: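 Spontaneous locomotor activity of single male Albino Swiss mice in photoresistor actometers (two light beams), beam crossings recorded for 30 min, starting 60 min after i.p. compound in 0.5% methylcellulose.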
# Mus musculus [33] = test: Reduction of body temperature in normothermic Albino Swiss mouse administered at doses equivalent to 0.1 ED50, ip measured in rectum by thermistor thermometer analysis; type: ADME, organism-based; details: in vivo
# Mus musculus [34] = test: Toxicity in Albino Swiss mouse assessed as motor coordination administered at doses equivalent to 0.1 ED50, ip by chimney test; type: organism-based; details: in vivo
# Mus musculus [35] = test: Toxicity in Albino Swiss mouse assessed as effect on amphetamine-induced hyperactivity administered at doses equivalent to 0.1 ED50, ip; type: organism-based; details: in vivo
# How it was run: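 Compound i.p. in 0.5% methylcellulose 60 min before test; amphetamine 5 mg/kg s.c. 30 min before test; single mice in photoresistor actometers, light-beam crossings counted for 30 min.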
# Mus musculus [36] = test: Antinociceptive activity in Albino Swiss mouse administered at doses equivalent to 0.025 to 0.1 ED50, ip; type: functional, organism-based
# Mus musculus [37] = test: Reduction of 5-hydroxytryptophan-induced head twitch in Albino Swiss mouse administered at doses equivalent to 0.1 ED50, ip; type: functional, organism-based
Compound,CC50 at 96 h [4] [µM],pEC50 [5],diameter of the inhibition zone (DIZ) (Escherichia coli [13]),diameter of the inhibition zone (DIZ) (Pseudomonas aeruginosa [14]),diameter of the inhibition zone (DIZ) (Staphylococcus aureus [15]),diameter of the inhibition zone (DIZ) (Escherichia coli [16]),diameter of the inhibition zone (DIZ) (Enterococcus hirae),diameter of the inhibition zone (DIZ) (Staphylococcus aureus [18]),diameter of the inhibition zone (DIZ) (Staphylococcus aureus [19]),diameter of the inhibition zone (DIZ) (Pseudomonas aeruginosa [20]),zone of inhibition at 400 µg/disc (Bacillus subtilis) [mm],zone of inhibition at 400 µg/disc (Micrococcus luteus [21]) [mm],diameter of the inhibition zone (DIZ) [22],diameter of the inhibition zone (DIZ) (Escherichia coli [23]),diameter of the inhibition zone (DIZ) (Bacillus cereus),diameter of the inhibition zone (DIZ) (Proteus vulgaris),diameter of the inhibition zone (DIZ) (Pseudomonas aeruginosa [24]),diameter of the inhibition zone (DIZ) (Candida albicans [25]),diameter of the inhibition zone (DIZ) (Candida albicans [26]),diameter of the inhibition zone (DIZ) (Staphylococcus aureus [27]),other results
Nc1ncnn1/C(S)=N/C1CCCCC1,> 100,< 4.00,–,–,–,–,–,–,–,–,–,–,–,–,–,–,–,–,–,–,MIC [1]: 12.5 µg/mL; MIC [2]: 25 µg/mL; MIC [3]: 25 µg/mL; MIC [6]: 25 µg/mL; MIC [7]: 12.5 µg/mL; MIC [8]: 25 µg/mL; MIC [9]: 12.5 µg/mL; MIC [10]: 12.5 µg/mL; MIC [11]: 25 µg/mL; MIC [12]: 25 µg/mL
Cc1ccc(NC(=S)Nc2nc[nH]n2)cc1,59,< 4.30,inactive,inactive,inactive,inactive,inactive,inactive,inactive,inactive,13,12,inactive,inactive,inactive,inactive,inactive,inactive,inactive,inactive,diameter of the inhibition zone (DIZ) (Micrococcus luteus [17]): inactive; diameter of the inhibition zone (DIZ) [28]: inactive; diameter of the inhibition zone (DIZ) (Candida parapsilosis): inactive
S=C(Nc1cccc(Br)c1)Nc1nc[nH]n1,50,< 4.30,inactive,inactive,inactive,inactive,inactive,inactive,inactive,inactive,16,14,inactive,inactive,inactive,inactive,inactive,inactive,inactive,inactive,"Activity (Mus musculus [29]): inactive; Activity (Mus musculus [30]): inactive; Activity (Mus musculus [31]): Non-toxic; Activity (Mus musculus [32]): Non-toxic; zone of inhibition at 400 µg/disc (Micrococcus luteus [17]; ATCC 9341, 18 h, read-out: DIZ): 15 mm; Activity (Mus musculus [33]): Toxic; Activity (Mus musculus [34]): Non-toxic; Activity (Mus musculus [35]): Non-toxic; Activity (Mus musculus [36]): Active; Activity (Mus musculus [37]): Active; diameter of the inhibition zone (DIZ) [28]: inactive; diameter of the inhibition zone (DIZ) (Candida parapsilosis): inactive"
COc1ccc(NC(=S)Nc2nc[nH]n2)cc1,> 100,< 4.00,–,–,–,–,–,–,–,–,–,–,–,–,–,–,–,–,–,–,–
